Most compounds without a hit are left out; they make up all but 3.7% or so of the library.
SR-BI HDL uptake: inhibitors of SR-BI mediated HDL lipid uptake, primary screen, ldlA[mSR-BI] cells, fluorescence, single point | Scavenger receptor class B member 1 (Mus musculus), Q61009 | ldlA[mSR-BI] CHO cells, DiI-HDL uptake fluorescence, 3 h | inhibition, % at 12.5 µM | hit rate 0.96% among 320,000 | AID 488896, 2010;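 active = mean replicate inhibition of at least 70% and a set share of replicates each scoring 70 or more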;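 note: 0% = median of neutral control wells and 100% = median of positive control wells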
GASC-1 inh: inhibitors of GASC-1 histone demethylase, primary screen, biochemical, fluorescence, DELFIA europium; GST-JMJD2C(1-420) H3K9me3 demethylation; Lysine-specific demethylase 4C (Homo sapiens), Q9H3R0; hit rate 0.069% among 330,000; inhibition, % at 2.35 µM;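 active = more than half of a compound's replicate wells show inhibition beyond 50%, single wells judged on their own value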;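 note: signal counts dimethyl H3K9 product captured on neutravidin plate; 0% = median of DMSO wells and 100% = 0.3 times that DMSO median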
Target sequence (Q9H3R0 1-420 limits assumed): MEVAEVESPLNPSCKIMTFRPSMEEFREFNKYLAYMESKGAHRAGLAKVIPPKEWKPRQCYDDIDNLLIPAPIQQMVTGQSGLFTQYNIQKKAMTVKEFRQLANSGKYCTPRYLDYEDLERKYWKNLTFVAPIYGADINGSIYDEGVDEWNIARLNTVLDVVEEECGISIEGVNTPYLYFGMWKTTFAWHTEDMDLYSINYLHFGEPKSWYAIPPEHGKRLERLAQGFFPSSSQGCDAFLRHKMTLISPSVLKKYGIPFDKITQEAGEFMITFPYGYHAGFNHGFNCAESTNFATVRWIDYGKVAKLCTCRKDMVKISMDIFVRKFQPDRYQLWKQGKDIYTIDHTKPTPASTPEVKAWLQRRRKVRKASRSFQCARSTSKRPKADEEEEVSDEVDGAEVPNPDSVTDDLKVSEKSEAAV
AHR act: AHR activators, primary screen, cell-based, luminescence, luciferase reporter, human. Aryl hydrocarbon receptor (Homo sapiens), P35869. AHR-responsive luciferase reporter cells. activation, % at 5 µM. hit rate 2.5% among 320,000. AID 2796, 2010; in the data active = activation above about 47%;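 note: 0% = vehicle wells and 100% = reference agonist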
GAA850 FXN act: FXN promoter activators, primary screen, cell-based, luciferase luminescence, HEK293 lucGAA850; activation, % at 6 µM; hit rate 0.56% among 360,000; HEK293 lucGAA850 FXN promoter luciferase reporter, 24 h; percent of 10 µM SAHA response;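 active = activation above the average of all compounds screened plus 3 SD, cutoff fixed separately per campaign, cut at about 7.5% in these data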;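 note: 0% = DMSO wells and 100% = 10 µM SAHA wells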
SR-BI uptake up: activators of SR-BI mediated DiI-HDL uptake, primary screen, ldlA[mSR-BI] CHO cells, DiI fluorescence | activation, % at 12.5 µM | hit rate 0.096% among 320,000 | 3 h; 100 = double the neutral-control signal | AID 504775, 2011;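 active = mean replicate activation of at least 60% and every replicate at or above 60%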;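 note: 0% = median plate neutral-control signal and 100% = twice that signal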
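Assay system: LDL receptor-deficient CHO ldlA cells overexpressing murine SR-BI / Medium: BSA-supplemented, HEPES-buffered Ham's F12, pH 7.4 / Probe or stimulus: DiI-labelled HDL at 10 µg/mL final / Timing: compound with DiI-HDL co-incubation, 3 h at 37 °C / Technique: bottom-read cell fluorescence after medium removal, ex 550/em 595 nm / Measure: HDL uptake via cellular fluorescence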
Active calls of the source: *; nt = no result given.

SMILES	SR-BI HDL uptake	GASC-1 inh	AHR act	GAA850 FXN act	SR-BI uptake up
Cc1cc(C)n(C(=O)CCCn2cc([N+](=O)[O-])cn2)n1	-9	2	1	1	9
CN(C)c1ccc(NC(=O)c2ccc3nc[nH]c3c2)cc1	-17	-4	2	4	17
CCOCCCn1c(=S)[nH]c2cc(C(=O)NCC(OC)OC)ccc2c1=O	-24	1	1	0	24
O=C1CC2(CCCC2)C(=O)N1CN1CCN(S(=O)(=O)c2cc(F)ccc2F)CC1	nt	nt	nt	-1	nt
COc1ccccc1C1NC(=O)NC(C)=C1C(=O)OC1CCCC(C)C1 (configuration not stated)	12	-1	-9	2	-12
O=C(Nc1cccc2c1CCCC2)c1cc(C2CCCCN2C(=O)c2cccs2)on1 (configuration not stated)	nt	nt	nt	-2	nt
CCOC(=O)/C(=C/c1c[nH]c2ccccc12)NC(C)=O	-11	-4	12	-2	11
CCc1cccc(C)c1NC(=S)NCC1CCN(c2ccc(OC)cc2)C1 (configuration not stated)	83*	-5	3	-4	-83
O=C(Nc1ccccc1N1CCOCC1)c1ccccc1NS(=O)(=O)c1ccc(F)cc1	-32	0	2	0	32
NC(=S)n1[nH]c(-c2ccc([N+](=O)[O-])cc2)c(N=Nc2ccccc2[N+](=O)[O-])c1=O	89*	nt	nt	1	-89
COc1cc(-c2nc3ccccn3c2NCc2ccccc2)ccc1SC1CCCCC1	34	-3	69*	0	-34
O=C(Nc1ccccc1)N1CCC(C(=O)N2CCN(c3ccccc3F)CC2)CC1	80*	1	-3	-1	-80
NCC(c1ccccc1Cl)c1c[nH]c2ccccc12 (configuration not stated)	7	3	57*	0	-7
Cc1cc(/C=N\NC(=O)c2cccs2)c(C)n1-c1ccc2ncccc2c1	73*	2	11	4	-73
COc1ccc(/C=C/C(O)=C(\C#N)c2nnc(N3CCOCC3)n2-c2ccccc2)cc1OC	75*	-1	18	1	-75
COn1c(=O)c(-c2ccc(Cl)cc2)[n+]([O-])c2ccccc21	-10	2	72*	-1	10
COc1cc(NC(=O)c2cccnc2)c(Cl)cc1NC(=O)c1ccc(Cl)cc1	4	7	63*	2	-4
N#Cc1ccccc1NC(=O)CN1C(=O)NC(Cc2c[nH]c3ccccc23)C1=O (configuration not stated)	-3	nt	78*	1	3
CCOC(=O)C1=C(Cc2ccc(Cl)cc2)C(=O)c2ccccc2C1=O	31	11	86*	-1	-31
O=C(OCC(=O)N1CCOCC1)c1c(Cl)ccc(Cl)c1Cl	-6	-10	48*	3	6
CC(C)C(=O)Nc1nc2cc3c(cc2s1)OCO3	-17	8	66*	0	17
COc1ccc(C(=O)O)cc1S(=O)(=O)NC(C)C12CC3CC(CC(C3)C1)C2 (configuration not stated)	-29	-3	-1	1	29
CCCCC(=O)NC1(C(F)(F)F)NC(=O)N(C)C1=O (configuration not stated)	nt	-16	2	0	nt
Cc1cc(Cl)ccc1OCC(=O)N/N=C1\CC2C=CCC12 (configuration not stated)	-13	20	5	2	13
O=C(c1ccc([N+](=O)[O-])cc1[N+](=O)[O-])n1cnc2ccccc21	-8	8	59*	2	8
SMILES	SR-BI HDL uptake	GASC-1 inh	AHR act	GAA850 FXN act	SR-BI uptake up
O=C(Nc1ccccc1N1CCOCC1)c1ccc(Cl)nc1	36	22	60*	2	-36
O=c1cc(-c2ccc(O)c(O)c2)oc2cc(O)cc(O)c12	41	-4	-3	11*	-41
N#C/C(=C(/O)COC(=O)c1ccc(C#N)cc1)c1nc2ccccc2s1	-8	24	122*	4	8
Cn1c(N)nc2nc[nH]c2c1=S	-6	nt	nt	0	6
Cc1ccc(-n2[nH]c(C)c(/C=C3/C=Nc4ccccc43)c2=O)cc1C	11	2	60*	3	-11
CCCn1c(NC(=O)c2ccccc2Br)nc2ccccc21	1	-9	47*	1	-1
Cc1ccc(C(=O)N/C(=C\c2ccc(-c3cccc([N+](=O)[O-])c3)o2)C(=O)NCCCN2CCOCC2)cc1	78*	15	-1	0	-78
CC(C)(C)c1cc(C(=O)N/N=C/c2ccccn2)n[nH]1	-320	13	4	0	320*
Cc1ccc(CN(C)C(=O)CN2C(=O)NC(c3ccccc3)(c3ccccc3)C2=O)c(C)c1	23	19	0	0	-23
Clc1ccc(Nc2ncnc3ccc(Br)cc23)cc1	28	0	67*	-8	-28
Cc1ccc(OCC(=O)NNC(=O)CSC(=S)N2CCCC2)cc1	-46	nt	nt	0	46
CN1CCN(CC(=O)c2cc(C(C)(C)C)c(O)c(C(C)(C)C)c2)CC1	5	4	2	0	-5
Cc1csc(SCC(=O)Nc2cc(F)ccc2C)n1	nt	nt	nt	-1	nt
COc1ccc(O)c(C(=O)c2coc(=N)c(C(=O)Nc3ccc(SC(F)F)cc3)c2)c1	76*	19	5	-3	-76
COc1cccc(Sc2nc(-c3ccccc3)ncc2S(C)(=O)=O)c1	-1	10	23	0	1
C/C(=N\NC(=O)c1cc2ccccc2cc1O)c1cc2ccccc2o1	14	2	8	3	-14
CCOC(=O)c1c(C)n(CCO)c2ccc(O)cc12	-27	2	13	-2	27
CN(C)S(=O)(=O)c1ccc(C(=O)N2CCN(S(=O)(=O)c3ccc4c(c3)OCCO4)CC2)cc1	-8	nt	nt	-2	8
Cc1ccc(Nc2nc(-c3cccnc3)cs2)cc1C	nt	-27	54*	2	nt
Cc1ccc(NS(=O)(=O)c2cc([N+](=O)[O-])ccc2NNC(=S)Nc2cc(C)ccc2C)c(C)c1	79*	-1	1	-3	-79
O=C(CSc1nnnn1C1CC1)N1CCN(c2ccccc2F)CC1	-14	nt	-1	-1	14
CCCn1nnc(NC(=O)c2ccccc2Cl)n1	-10	-7	1	2	10
O=C(NNC(=O)c1ccc2c(=O)n3c(nc2c1)CCC3)c1ccc(F)cc1	-35	-2	60*	0	35
COc1cc(-c2nc3ccc(C)cn3c2NCc2ccccc2)ccc1-c1cccc(Cl)c1	24	4	73*	0	-24
Cn1ncc(Cl)c1C(=O)Nc1ccncc1	0	6	-1	1	0
O=C(CSc1nnc(-c2ccc3c(c2)OCO3)o1)Nc1ncc(C(F)(F)F)cc1Cl	8	8	1	1	-8
Cc1cccc(N=Nc2c(N)n[nH]c2-c2ccc(Cl)cc2)c1	71*	-1	34	2	-71
CCN(C[C@H]1N[C@@](C)(C(=O)OC)[C@H]2C(=O)N(C)C(=O)[C@@H]12)C(=O)Nc1ccc(C)cc1	-5	52*	1	-1	5
